Measurements: ChEMBL document CHEMBL5058577, “EUbOPEN Chemogenomics Library 2 (Multiplex)” (2022)

Test system: U2OS
Assay: Multiplex assay against U2OS
Type: toxicity, cell-based
Settings: human
In short: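 Per cents of healthy-nucleus cells form the tubulin, mitochondrial-mass and membrane-permeability phenotype values. Live cells were stained at seeding with Hoechst33342, BioTracker Green Microtubule Cytoskeleton Dye, MitoTracker Red and Annexin V Alexa Fluor 680. After compound addition they were imaged on a CQ1 microscope at 37°C and 5% CO2, and CellPathfinder machine-learning gating split them into Hoechst high-intensity objects or normal cells, normal cells into healthy, pyknosed or fragmented nuclei, and pyknosed cells into mitotic or apoptotic.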

[1] = 12 h, 1 µM, compound concentration 1 uM, replicate 1
[2] = 12 h, 1 µM, compound concentration 1 uM, replicate 2
[3] = 12 h, 10 µM, compound concentration 10 uM, replicate 1
[4] = 12 h, 10 µM, compound concentration 10 uM, replicate 2
[5] = 24 h, 1 µM, compound concentration 1 uM, replicate 1
[6] = 24 h, 1 µM, compound concentration 1 uM, replicate 2
[7] = 24 h, 10 µM, compound concentration 10 uM, replicate 1
[8] = 24 h, 10 µM, compound concentration 10 uM, replicate 2
[9] = 48 h, 1 µM, compound concentration 1 uM, replicate 1
[10] = 48 h, 1 µM, compound concentration 1 uM, replicate 2
[11] = 48 h, 10 µM, compound concentration 10 uM, replicate 1
[12] = 48 h, 10 µM, compound concentration 10 uM, replicate 2

Compound: COc1cc(C(=O)N(CCCc2ccccc2)Cc2ccc(CC(=O)O)cc2)cc(OC)c1C
- Population Apoptotic (%) [1]: 95%
- Population Fragmented Nuclei (%) [1]: 29%
- Population Healthy Nuclei (%) [1]: 60%
- Population Hoechst High Intensity Objects (%) [1]: 4%
- Population Membrane Permeable-Phenotype (%) [1]: 7%
- Population Mitochondria Different-Phenotype (%) [1]: 4%
- Population Mitotic Cells (%) [1]: 4%
- Population Normal (%) [1]: 95%
- Population Pyknosed Nuclei (%) [1]: 10%
- Population Tubulin-Different-Phenotype (%) [1]: 4%
- Total Cell Count [1]: 228
- Population Apoptotic (%) [2]: 70%
- Population Fragmented Nuclei (%) [2]: 23%
- Population Healthy Nuclei (%) [2]: 65%
- Population Membrane Permeable-Phenotype (%) [2]: 8%
- Population Mitochondria Different-Phenotype (%) [2]: 1%
- Population Mitotic Cells (%) [2]: 30%
- Population Pyknosed Nuclei (%) [2]: 11%
- Population Tubulin-Different-Phenotype (%) [2]: 1%
- Total Cell Count [2]: 93
- Population Apoptotic (%) [3]: 82%
- Population Fragmented Nuclei (%) [3]: 22%
- Population Healthy Nuclei (%) [3]: 71%
- Population Hoechst High Intensity Objects (%) [3]: 0%
- Population Membrane Permeable-Phenotype (%) [3]: 5%
- Population Mitochondria Different-Phenotype (%) [3]: 0%
- Population Mitotic Cells (%) [3]: 17%
- Population Normal (%) [3]: 99%
- Population Pyknosed Nuclei (%) [3]: 6%
- Population Tubulin-Different-Phenotype (%) [3]: 2%
- Total Cell Count [3]: 262
- Population Apoptotic (%) [4]: 100%
- Population Fragmented Nuclei (%) [4]: 15%
- Population Healthy Nuclei (%) [4]: 79%
- Population Hoechst High Intensity Objects (%) [4]: 1%
- Population Membrane Permeable-Phenotype (%) [4]: 2%
- Population Mitochondria Different-Phenotype (%) [4]: 3%
- Population Mitotic Cells (%) [4]: 0%
- Population Normal (%) [4]: 98%
- Population Pyknosed Nuclei (%) [4]: 4%
- Population Tubulin-Different-Phenotype (%) [4]: 4%
- Total Cell Count [4]: 171
- Population Apoptotic (%) [5]: 84%
- Population Fragmented Nuclei (%) [5]: 29%
- Population Healthy Nuclei (%) [5]: 61%
- Population Hoechst High Intensity Objects (%) [5]: 2%
- Population Membrane Permeable-Phenotype (%) [5]: 7%
- Population Mitochondria Different-Phenotype (%) [5]: 6%
- Population Mitotic Cells (%) [5]: 15%
- Population Normal (%) [5]: 97%
- Population Pyknosed Nuclei (%) [5]: 9%
- Population Tubulin-Different-Phenotype (%) [5]: 4%
- Total Cell Count [5]: 288
- Population Apoptotic (%) [6]: 73%
- Population Fragmented Nuclei (%) [6]: 22%
- Population Healthy Nuclei (%) [6]: 64%
- Population Hoechst High Intensity Objects (%) [6]: 4%
- Population Membrane Permeable-Phenotype (%) [6]: 2%
- Population Mitochondria Different-Phenotype (%) [6]: 2%
- Population Mitotic Cells (%) [6]: 26%
- Population Normal (%) [6]: 95%
- Population Pyknosed Nuclei (%) [6]: 13%
- Population Tubulin-Different-Phenotype (%) [6]: 0%
- Total Cell Count [6]: 120
- Population Apoptotic (%) [7]: 94%
- Population Fragmented Nuclei (%) [7]: 18%
- Population Healthy Nuclei (%) [7]: 76%
- Population Hoechst High Intensity Objects (%) [7]: 0%
- Population Membrane Permeable-Phenotype (%) [7]: 7%
- Population Mitochondria Different-Phenotype (%) [7]: 2%
- Population Mitotic Cells (%) [7]: 5%
- Population Normal (%) [7]: 99%
- Population Pyknosed Nuclei (%) [7]: 5%
- Population Tubulin-Different-Phenotype (%) [7]: 3%
- Total Cell Count [7]: 318
- Population Apoptotic (%) [8]: 84%
- Population Fragmented Nuclei (%) [8]: 12%
- Population Healthy Nuclei (%) [8]: 80%
- Population Hoechst High Intensity Objects (%) [8]: 2%
- Population Mitochondria Different-Phenotype (%) [8]: 5%
- Population Mitotic Cells (%) [8]: 15%
- Population Normal (%) [8]: 97%
- Population Pyknosed Nuclei (%) [8]: 6%
- Population Tubulin-Different-Phenotype (%) [8]: 5%
- Total Cell Count [8]: 192
- Population Apoptotic (%) [9]: 86%
- Population Fragmented Nuclei (%) [9]: 23%
- Population Healthy Nuclei (%) [9]: 69%
- Population Hoechst High Intensity Objects (%) [9]: 3%
- Population Membrane Permeable-Phenotype (%) [9]: 5%
- Population Mitochondria Different-Phenotype (%) [9]: 2%
- Population Mitotic Cells (%) [9]: 13%
- Population Normal (%) [9]: 96%
- Population Pyknosed Nuclei (%) [9]: 7%
- Population Tubulin-Different-Phenotype (%) [9]: 4%
- Total Cell Count [9]: 408
- Population Apoptotic (%) [10]: 78%
- Population Fragmented Nuclei (%) [10]: 22%
- Population Healthy Nuclei (%) [10]: 64%
- Population Hoechst High Intensity Objects (%) [10]: 6%
- Population Membrane Permeable-Phenotype (%) [10]: 7%
- Population Mitochondria Different-Phenotype (%) [10]: 5%
- Population Mitotic Cells (%) [10]: 21%
- Population Normal (%) [10]: 93%
- Population Pyknosed Nuclei (%) [10]: 12%
- Population Tubulin-Different-Phenotype (%) [10]: 6%
- Total Cell Count [10]: 159
- Population Apoptotic (%) [11]: 93%
- Population Fragmented Nuclei (%) [11]: 18%
- Population Healthy Nuclei (%) [11]: 75%
- Population Hoechst High Intensity Objects (%) [11]: 1%
- Population Membrane Permeable-Phenotype (%) [11]: 4%
- Population Mitochondria Different-Phenotype (%) [11]: 2%
- Population Mitotic Cells (%) [11]: 6%
- Population Normal (%) [11]: 98%
- Population Pyknosed Nuclei (%) [11]: 6%
- Population Tubulin-Different-Phenotype (%) [11]: 2%
- Total Cell Count [11]: 504
- Population Apoptotic (%) [12]: 94%
- Population Fragmented Nuclei (%) [12]: 15%
- Population Healthy Nuclei (%) [12]: 71%
- Population Hoechst High Intensity Objects (%) [12]: 3%
- Population Membrane Permeable-Phenotype (%) [12]: 8%
- Population Mitochondria Different-Phenotype (%) [12]: 1%
- Population Mitotic Cells (%) [12]: 5%
- Population Normal (%) [12]: 96%
- Population Pyknosed Nuclei (%) [12]: 13%
- Population Tubulin-Different-Phenotype (%) [12]: 4%
- Total Cell Count [12]: 280
